Common to all, as to assay type: functional
Test [1] has as its system Plasmopara viticola. Kind of test: Antifungal activity against Plasmopara viticola assessed as inhibition of grape downy mildew disease on vines cultivar Carignane plants at 100 ppm measured 96 hr post fungal inoculation relative to untreated control. In outline:
(§1)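 Whole-plant protectant test: pure compounds in acetone, serially diluted in acetone to 6.25, 25 or 100 ppm and applied to plants.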

Test [2] has as its system Puccinia graminis f. tritici. Kind of test: Antifungal activity against Puccinia graminis f. tritici assessed as inhibition of wheat stem rust disease on wheat cultivar Yuma at 6.25 ppm measured 96 hr post fungal inoculation relative to untreated control. The method in brief: as §1
Test [3] relates to Plasmopara viticola. Nature of the test: Antifungal activity against Plasmopara viticola assessed as inhibition of grape downy mildew disease on vines cultivar Carignane plants at 6.25 ppm measured 96 hr post fungal inoculation relative to untreated control. In outline:
as §1

In test [4] the test system is Puccinia graminis f. tritici. Nature of the test: Antifungal activity against Puccinia graminis f. tritici assessed as inhibition of wheat stem rust disease on wheat cultivar Yuma at 100 ppm measured 24 hr post fungal inoculation relative to untreated control. The method in brief: as §1
In test [5] the test system is Phytophthora infestans. Kind of test: Antifungal activity against Phytophthora infestans assessed as inhibition of late tomato blight disease on tomato cultivar Rutgers plants at 100 ppm measured 96 hr post fungal inoculation relative to untreated control. In outline: as §1
The test system of test [6] is Plasmopara viticola. Nature of the test: Antifungal activity against Plasmopara viticola assessed as inhibition of grape downy mildew disease on vines cultivar Carignane plants at 100 ppm measured 24 hr post fungal inoculation relative to untreated control. The method in brief:
as §1

In test [7] the test system is Puccinia graminis f. tritici. Kind of test: Antifungal activity against Puccinia graminis f. tritici assessed as inhibition of wheat stem rust disease on wheat cultivar Yuma at 25 ppm measured 96 hr post fungal inoculation relative to untreated control. The method in brief:
as §1

Test [8] deals with Plasmopara viticola. Kind of test: Antifungal activity against Plasmopara viticola assessed as inhibition of grape downy mildew disease on vines cultivar Carignane plants at 25 ppm measured 96 hr post fungal inoculation relative to untreated control. In outline: as §1
Test [9] has as its system Puccinia graminis f. tritici. Kind of test: Antifungal activity against Puccinia graminis f. tritici assessed as inhibition of wheat stem rust disease on wheat cultivar Yuma at 100 ppm measured 96 hr post fungal inoculation relative to untreated control. In outline: as §1
Test [10] concerns Phytophthora infestans. Nature of the test: Antifungal activity against Phytophthora infestans assessed as inhibition of late tomato blight disease on tomato cultivar Rutgers plants at 100 ppm measured 24 hr post fungal inoculation relative to untreated control. In outline:
as §1

Test [11] concerns Zymoseptoria tritici. Kind of test: Antifungal activity against Zymoseptoria tritici assessed as inhibition of wheat leaf spot disease on wheat cultivar Yuma at 25 ppm measured 24 hr post fungal inoculation relative to untreated control. The method in brief:
as §1

In test [12] the test system is Phytophthora infestans. Nature of the test: Antifungal activity against Phytophthora infestans assessed as inhibition of late tomato blight disease on tomato cultivar Rutgers plants at 6.25 ppm measured 24 hr post fungal inoculation relative to untreated control. The method in brief:
as §1

The test system of test [13] is Plasmopara viticola. Kind of test: Antifungal activity against Plasmopara viticola assessed as inhibition of grape downy mildew disease on vines cultivar Carignane plants at 25 ppm measured 24 hr post fungal inoculation relative to untreated control. In outline:
as §1

For test [14], the system named is Phytophthora infestans. Nature of the test: Antifungal activity against Phytophthora infestans assessed as inhibition of late tomato blight disease on tomato cultivar Rutgers plants at 6.25 ppm measured 96 hr post fungal inoculation relative to untreated control. In outline:
as §1

Test [15] concerns Puccinia graminis f. tritici. Nature of the test: Antifungal activity against Puccinia graminis f. tritici assessed as inhibition of wheat stem rust disease on wheat cultivar Yuma at 6.25 ppm measured 24 hr post fungal inoculation relative to untreated control. In outline: as §1
Test [16] deals with Phytophthora infestans. Kind of test: Antifungal activity against Phytophthora infestans assessed as inhibition of late tomato blight disease on tomato cultivar Rutgers plants at 25 ppm measured 96 hr post fungal inoculation relative to untreated control. In outline:
as §1

The test system of test [17] is Parastagonospora nodorum. Kind of test: Antifungal activity against Phaeosphaeria nodorum assessed as inhibition of glume blotch disease on wheat cultivar Yuma plants at 100 ppm measured 24 hr post fungal inoculation relative to untreated control. In outline: as §1
The subject of test [18] is Parastagonospora nodorum. Kind of test: Antifungal activity against Phaeosphaeria nodorum assessed as inhibition of glume blotch disease on wheat cultivar Yuma plants at 25 ppm measured 24 hr post fungal inoculation relative to untreated control. In outline: as §1
Test [19] relates to Plasmopara viticola. Nature of the test: Antifungal activity against Plasmopara viticola assessed as inhibition of grape downy mildew disease on vines cultivar Carignane plants at 6.25 ppm measured 24 hr post fungal inoculation relative to untreated control. In outline:
as §1

Test [20] relates to Zymoseptoria tritici. Nature of the test: Antifungal activity against Zymoseptoria tritici assessed as inhibition of wheat leaf spot disease on wheat cultivar Yuma at 6.25 ppm measured 24 hr post fungal inoculation relative to untreated control. In outline:
as §1

The test system of test [21] is Phytophthora infestans. Nature of the test: Antifungal activity against Phytophthora infestans assessed as inhibition of late tomato blight disease on tomato cultivar Rutgers plants at 25 ppm measured 24 hr post fungal inoculation relative to untreated control. The method in brief:
as §1

For test [22], the system named is Zymoseptoria tritici. Kind of test: Antifungal activity against Zymoseptoria tritici assessed as inhibition of wheat leaf spot disease on wheat cultivar Yuma at 100 ppm measured 24 hr post fungal inoculation relative to untreated control. In outline: as §1
For test [23], the system named is Puccinia graminis f. tritici. Nature of the test: Antifungal activity against Puccinia graminis f. tritici assessed as inhibition of wheat stem rust disease on wheat cultivar Yuma at 25 ppm measured 24 hr post fungal inoculation relative to untreated control. The method in brief:
as §1

Test [24] concerns Parastagonospora nodorum. Kind of test: Antifungal activity against Phaeosphaeria nodorum assessed as inhibition of glume blotch disease on wheat cultivar Yuma plants at 6.25 ppm measured 24 hr post fungal inoculation relative to untreated control. The method in brief: as §1
The subject of test [25] is Parastagonospora nodorum. Kind of test: Antifungal activity against Phaeosphaeria nodorum assessed as inhibition of glume blotch disease on wheat cultivar Yuma plants at 25 ppm measured 96 hr post fungal inoculation relative to untreated control. The method in brief: as §1
Test [26] has as its system Parastagonospora nodorum. Kind of test: Antifungal activity against Phaeosphaeria nodorum assessed as inhibition of glume blotch disease on wheat cultivar Yuma plants at 100 ppm measured 96 hr post fungal inoculation relative to untreated control. The method in brief: as §1

These results are taken from ChEMBL document CHEMBL3046621, “Fungicidal sesquiterpene dialdehyde cinnamates from Pseudowintera axillaris” (2006).

SMILES strings stand for the structures.

As usually defined, the inhibition is the change of the read-out against control, counted positive when it falls. For the molecule `C=C1[C@@H]2[C@H](O)C=C(C=O)[C@H](C=O)[C@@]2(C)[C@H](OC(=O)/C=C/c2ccccc2)C[C@@H]1C`, the inhibition at 100 ppm in test [1] is 86%; in [4], 77%; in test [5], 3%; in test [6] it was 76%; in [9], 61%; in test [10], 100%. In addition, the inhibition at 100 ppm in test [17] came out at 73%; in [22], 0%. Moreover, the inhibition at 6.25 ppm was determined as 0% in test [2]; 0% in test [3]; 72% in [12]; 0% in test [14]; 0% in test [15]; 0% in [19]. Also, the inhibition at 6.25 ppm in test [20] and in [24] was 0% in each case. Moreover, the inhibition at 25 ppm in test [7] was found to be 4%; in test [8], 0%; in test [11], 0%; in test [13], 28%; in [16] it was 7%; in test [18], 0%. For the same molecule, the inhibition at 25 ppm in test [21] amounted to 82%; in test [23] it was 8%.
On to `C=C1[C@@H](C)C[C@@H](OC(=O)/C=C/c2ccccc2)[C@]2(C)[C@@H](C=O)C(C=O)=CC[C@@H]12` [Paxidal], for which the inhibition at 100 ppm in [1] is 0%; in [4], 0%; in test [5], 9%; in test [6], 51%; in test [10], 69%; in [17] it was 17%. The inhibition at 100 ppm in test [22] was 7%; in test [26] it was 18%. The inhibition at 25 ppm was 0% in test [8]; 0% in [11]; 0% in [25]; 23% in test [13]; 18% in [16]; 0% in test [18]. The inhibition at 25 ppm in test [21] was found to be 57%; in [23], 0%.
